In ChEMBL document CHEMBL4680152, “Molecular design, synthesis, and biological evaluation of bisamide derivatives as cyclophilin A inhibitors for HCV treatment” (Eur J Med Chem, 2020):

What was measured:
[1] = Cytotoxicity against human Huh7.5 cells assessed as reduction in cell viability after 3 days by MTT assay; format: cell-based; settings: time 3 day
In short: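 Huh7.5 cells were mock-infected and then treated with increasing concentrations of compound (3-fold serial dilutions), in parallel with the antiviral plates. Viability was measured by MTT assay and CC50 was derived. Run in triplicate.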

[2] = Selectivity index, ratio of CC50 for human Huh7.5 cells to EC50 for HCV genotype 2a JFH-1 infected in human Huh7.5 cells; format: toxicity, cell-based; settings: read-out: Ratio CC50/EC50
In short: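 This is the CC50/EC50 ratio. CC50 came from MTT viability of mock-infected Huh7.5 cells. EC50 came from Renilla luciferase in Huh7.5 cells infected with JFH1-Luc (MOI 0.004) and read 3 days post-infection, with 3-fold serial compound dilutions. Both were run in parallel, in triplicate.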

[3] = Antiviral activity against recombinant HCV genotype 2a JFH-1 infected in human Huh7.5 cells after 3 days by renilla luciferase reporter gene assay; format: functional, cell-based, Hepatitis C virus subtype 2a; settings: Hepatitis C virus, JFH-1, Huh7.5, 72 h
In short: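 Huh7.5 cells in DMEM with 10% FBS were infected with JFH1-Luc reporter virus at MOI 0.004 for 5 h at 37 °C while exposed to 3-fold serial dilutions of compound. On day 3 post-infection, the cells were lysed and Renilla luciferase activity was read. EC50 was calculated from the signal. Run in triplicate.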

[4] = target: Peptidyl-prolyl cis-trans isomerase A (Homo sapiens, UniProt P62937); assay: Binding affinity to Cyclophilin A (unknown origin) by surface plasmon resonance analysis
Sequence of Peptidyl-prolyl cis-trans isomerase A (P62937 whole entry): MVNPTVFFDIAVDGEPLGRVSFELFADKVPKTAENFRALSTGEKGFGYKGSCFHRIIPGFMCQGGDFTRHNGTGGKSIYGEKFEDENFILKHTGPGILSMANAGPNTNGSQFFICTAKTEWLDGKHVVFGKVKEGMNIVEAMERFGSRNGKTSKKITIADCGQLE
In short: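 SPR was used. CypA was immobilized by EDC/NHS activation, diluted in 10 mM sodium acetate pH 6.0, then quenched with 1 M ethanolamine pH 8.5. A protein-free reference channel was used. Running buffer was PBS with 5% DMSO at 30 µL/min, with 3 min association and 4 min dissociation. Regeneration used 50 mM NaOH. KD came from kinetic fitting.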

Compound | CC50 at 72 h [1] [µM] | selectivity ratio [2] | EC50 [3] [µM] | Kd [4] [µM]
COc1cc(C(C(=O)NC2CCCCC2)N(C(=O)Cc2c[nH]c3ccccc23)c2ccc(C(C)C)cc2)cc(OC)c1OC (centres undefined) | > 100 | > 19.2 | 5.2 | 
COc1ccc(N(C(=O)Cc2c[nH]c3ccccc23)C(C(=O)NC2CCCCC2)c2cc(OC)c(OC)c(OC)c2)cc1 (centres undefined) | 44.8 | 9 | 5 | 
COc1cc(C(C(=O)NC2CCCCC2)N(C(=O)c2cc3ccccc3[nH]2)c2ccc(C(C)C)cc2)cc(OC)c1OC (centres undefined) | 19.4 | 9.7 | 2 | 
COc1ccc(C(C(=O)NC2CCCCC2)N(C(=O)Cc2c[nH]c3ccccc23)C2CCCCC2)cc1OC (centres undefined) | 14.6 |  | > 14.6 | 
COc1ccc(C(C(=O)NC2CCCCC2)N(C(=O)Cc2c[nH]c3ccccc23)c2ccc(C(C)C)cc2)c(OC)c1OC (centres undefined) | 5.9 |  | > 5.9 | 
COc1cc(C(C(=O)NC(C)(C)C)N(C(=O)Cc2c[nH]c3ccccc23)c2ccc(C(C)C)cc2)cc(OC)c1OC (centres undefined) | 13.9 | 2.3 | 6.3 | 
COc1ccc(C(C(=O)NC2CCCCC2)N(C(=O)Cc2c[nH]c3ccccc23)c2ccc(C(C)C)cc2)cc1OC (centres undefined) | 6.9 | 3.5 | 2 | 
COc1ccc(Cn2cc(CC(=O)N(c3ccccc3)C(C(=O)NC3CCCCC3)c3ccccc3)c3ccccc32)cc1 (centres undefined) | 24.4 |  | > 24.4 | 
COc1ccc(N(C(=O)Cc2c[nH]c3ccccc23)C(C(=O)NC2CCCCC2)c2cc(OC)c(OC)c(OC)c2)cc1OC (centres undefined) | 56.7 | 5.5 | 10.2 | 
COc1ccc(C(C(=O)NC2CCCCC2)N(C(=O)Cc2c[nH]c3ccccc23)c2ccccc2)c(OC)c1OC (centres undefined) | 18.8 |  | > 18.8 | 
COc1cc(C(C(=O)NC2CCCCC2)N(C(=O)Cc2c[nH]c3ccccc23)c2cccc3ccccc23)cc(OC)c1OC (centres undefined) | 33.2 | 3.4 | 9.4 | 
COc1ccc(CCN(C(=O)Cc2c[nH]c3ccccc23)C(C(=O)NC2CCCCC2)c2cc(OC)c(OC)c(OC)c2)cc1OC (centres undefined) | > 100 | > 18.9 | 5.3 | 3.66
COc1cc(C(C(=O)NC(C)(C)C)N(C(=O)c2cc3ccccc3[nH]2)c2ccc(C(C)C)cc2)cc(OC)c1OC (centres undefined) | 36.7 | 6.2 | 5.9 | 
COc1ccc(N(C(=O)Cc2c[nH]c3ccccc23)C(C(=O)NC2CCCCC2)c2ccc(OC)c(OC)c2)cc1 (centres undefined) | 32.7 | 8.6 | 3.8 | 
COc1ccc(C(C(=O)NC2CCCCC2)N(CC(OC)OC)C(=O)Cc2c[nH]c3ccccc23)cc1OC (centres undefined) | 54.5 |  | > 54.5 | 
COc1ccc(C(C(=O)NC2CCCCC2)N(C(=O)Cc2c[nH]c3ccccc23)c2ccc(Br)cc2)c(OC)c1OC (centres undefined) | 7.2 |  | > 7.2 | 
COc1ccc(C(C(=O)NC2CCCCC2)N(C(=O)Cc2c[nH]c3ccccc23)c2ccc(OC)c(OC)c2)cc1OC (centres undefined) | 55.3 | 10.5 | 5.3 | 
NC(=O)c1ncn([C@@H]2O[C@H](CO)[C@@H](O)[C@H]2O)n1 [RIBAVIRIN] | 16.3 | > 6.1 | > 100 | 
